From ChEMBL document CHEMBL1140904, “Synthesis and analysis of novel glycerolipids for the treatment of metabolic syndrome” (J Med Chem, 2009)
Calls of active or inactive are those of the source. The rule behind the calls is not given here.

Tests used:
Rattus norvegicus [1] = assay: Effect on fatty acid composition in Wistar rat assessed as change in liver saturated fatty acid level at dose equivalent to 250 umol of tetradecylthioacetic acid, po after 6 days; type: functional
Method in brief: (§1)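 Male Wistar rats were gavaged once daily for 6 days with compound in 0.5% CMC at 85 or 250 µmol TTA-equivalent per animal. Controls received palmitic acid. Liver was homogenized in 0.25 M sucrose/10 mM HEPES pH 7.4/1 mM EDTA at 0-4 °C. Lipids were extracted with chloroform:methanol 2:1 and spiked with 21:0 internal standard. Fatty acids were BF3-methanol transesterified and quantified as wt%. Values are mean ± SD, n=5.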

Rattus norvegicus [2] = assay: Effect on fatty acid composition in Wistar rat assessed as change in plasma PUFA level at dose equivalent to 85 umol of tetradecylthioacetic acid, po after 6 days; type: functional
Rattus norvegicus [3] = assay: Decrease in plasma triacylglycerol level in po dosed Wistar rat after 6 days; type: functional, organism-based
Method in brief: (§2)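 Male Wistar rats (170-210 g), housed in pairs with chow and water, were gavaged once daily for 6 days with test lipid in 0.5% (w/v) carboxymethylcellulose at 85 or 250 µmol TTA-equivalent per animal. Controls received palmitic acid in CMC. Plasma triacylglycerol and cholesterol were measured with an enzymatic kit, and liver levels were also determined. Values are mean ± SD, n=5 rats.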

Rattus norvegicus [4] = assay: Effect on fatty acid composition in Wistar rat assessed as change in liver 18;2, n-6 level at dose equivalent to 85 umol of tetradecylthioacetic acid, po after 6 days; type: functional; method in brief: as §1
Rattus norvegicus [5] = assay: Effect on fatty acid composition in Wistar rat assessed as change in liver PUFA level at dose equivalent to 250 umol of tetradecylthioacetic acid, po after 6 days; type: functional; method in brief: as §1
Rattus norvegicus [6] = assay: Effect on fatty acid composition in Wistar rat assessed as change in plasma PUFA level at dose equivalent to 250 umol of tetradecylthioacetic acid, po after 6 days; type: functional
Rattus norvegicus [7] = assay: Effect on fatty acid composition in Wistar rat assessed as change in plasma LCn-6/18:2 level at dose equivalent to 85 umol of tetradecylthioacetic acid, po after 6 days; type: functional
Rattus norvegicus [8] = assay: Effect on fatty acid composition in Wistar rat assessed as change in plasma 18;2, n-6 level at dose equivalent to 85 umol of tetradecylthioacetic acid, po after 6 days; type: functional
Liver = assay: Drug concentration in Wistar rat liver assessed as tetradecylthioacetic acid at dose equivalent to 85 umol of tetradecylthioacetic acid, po after 6 days; type: ADME, organism-based; conditions: in vivo, 144 h; method in brief: as §1
Rattus norvegicus [9] = assay: Decrease in plasma triacylglycerol level in Wistar rat at dose equivalent to 250 umol of tetradecylthioacetic acid, po after 6 days relative to control; type: functional; design: scale not given: the % may be the effect or the level left; method in brief: as §2
Rattus norvegicus [10] = assay: Decrease in plasma cholesterol level in Wistar rat at dose equivalent to 250 umol of tetradecylthioacetic acid, po after 6 days relative to control; type: functional; design: scale not given: the % may be the effect or the level left; method in brief: as §2
Rattus norvegicus [11] = assay: Effect on fatty acid composition in Wistar rat assessed as change in plasma LCn-6/18:2 level at dose equivalent to 250 umol of tetradecylthioacetic acid, po after 6 days; type: functional
Rattus norvegicus [12] = assay: Induction of PPAR-alpha-regulated mitochondrial HMG-CoA synthase activity in Wistar rat at dose equivalent to 250 umol of tetradecylthioacetic acid, po after 6 days relative to control; type: functional
Method in brief: (§3)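 Wistar rats were gavaged daily for 6 days at 85 or 250 µmol TTA-equivalent in 0.5% CMC, with palmitic acid controls. HMG-CoA synthase activity was assayed in the liver postnuclear fraction by the Clinkenbeard method. Mean ± SD, 5 rats/group.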

Rattus norvegicus [13] = assay: Effect on fatty acid composition in Wistar rat assessed as change in liver LCPUFA, n-6 level at dose equivalent to 85 umol of tetradecylthioacetic acid, po after 6 days; type: functional; method in brief: as §1
Rattus norvegicus [14] = assay: Effect on fatty acid composition in Wistar rat assessed as change in plasma MUFA level at dose equivalent to 250 umol of tetradecylthioacetic acid, po after 6 days; type: functional
Rattus norvegicus [15] = assay: Effect on fatty acid composition in Wistar rat assessed as change in plasma MUFA level at dose equivalent to 85 umol of tetradecylthioacetic acid, po after 6 days; type: functional
Rattus norvegicus [16] = assay: Effect on fatty acid composition in Wistar rat assessed as change in plasma LCPUFA, n-6 level at dose equivalent to 250 umol of tetradecylthioacetic acid, po after 6 days; type: functional
Rattus norvegicus [17] = assay: Increase in [1-14C]palmitoyl-CoA oxidation in Wistar rat liver homogenate at 250 uM, po after 6 days; type: functional, organism-based
Method in brief: (§4)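 Rats were dosed by gastric intubation for 6 days with 85 or 250 µmol TTA-equivalent in 0.5% CMC, with palmitic acid controls. Liver was homogenized in 0.25 M sucrose, 10 mM HEPES pH 7.4, 1 mM EDTA at 0-4 °C. Palmitoyl-CoA oxidation was read as acid-soluble products from [1-14C]-palmitoyl-CoA in the postnuclear fraction. Mean ± SD, n=5.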

Rattus norvegicus [18] = assay: Decrease in liver cholesterol level in Wistar rat at dose equivalent to 250 umol of tetradecylthioacetic acid, po after 6 days relative to control; type: functional; design: scale not given: the % may be the effect or the level left; method in brief: as §2
Rattus norvegicus [19] = assay: Plasma concentration in Wistar rat assessed as tetradecylthioacetic acid at dose equivalent to 85 umol of tetradecylthioacetic acid, po after 6 days; type: ADME, organism-based; conditions: in vivo, 144 h
Rattus norvegicus [20] = assay: Increase in [1-14C]palmitoyl-CoA oxidation in po dosed Wistar rat liver homogenate after 6 days; type: functional, organism-based; method in brief: as §4
Rattus norvegicus [21] = assay: Effect on fatty acid composition in Wistar rat assessed as change in liver 18;2, n-6 level at dose equivalent to 250 umol of tetradecylthioacetic acid, po after 6 days; type: functional; method in brief: as §1
Rattus norvegicus [22] = assay: Effect on fatty acid composition in Wistar rat assessed as change in liver PUFA level at dose equivalent to 85 umol of tetradecylthioacetic acid, po after 6 days; type: functional; method in brief: as §1
Rattus norvegicus [23] = assay: Induction of PPAR-alpha-regulated HMG-CoA synthase activity in po dosed Wistar rat after 6 days; type: functional, organism-based; method in brief: as §3
Rattus norvegicus [24] = assay: Effect on fatty acid composition in Wistar rat assessed as change in plasma 18;2, n-6 level at dose equivalent to 250 umol of tetradecylthioacetic acid, po after 6 days; type: functional
Rattus norvegicus [25] = assay: Effect on fatty acid composition in Wistar rat assessed as change in liver saturated fatty acid level at dose equivalent to 85 umol of tetradecylthioacetic acid, po after 6 days; type: functional; method in brief: as §1
Rattus norvegicus [26] = assay: Induction of PPAR-alpha-regulated CPT2 activity in po dosed Wistar rat after 6 days; type: functional, organism-based
Method in brief: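 Wistar rats were dosed orally for 6 days (85 or 250 µmol TTA-equivalent in 0.5% CMC; palmitic acid controls). CPT-II activity was measured in the liver mitochondrial fraction, prepared from sucrose/HEPES pH 7.4/EDTA homogenate at 0-4 °C. Means ± SD from 5 rats per group.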

Rattus norvegicus [27] = assay: Induction of PPAR-alpha-regulated fatty acyl-CoA oxidase activity in po dosed Wistar rat after 6 days; type: functional, organism-based
Method in brief: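 Rats were dosed by gastric intubation for 6 days at 85 or 250 µmol TTA-equivalent in 0.5% CMC, with palmitic acid controls. Fatty acyl-CoA oxidase was measured in the liver postnuclear fraction by a coupled assay, following H2O2 production as the rise in dichlorofluorescein absorbance with palmitoyl-CoA. Mean ± SD, n=5.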

Rattus norvegicus [28] = assay: Plasma concentration in Wistar rat assessed as tetradecylthioacetic acid at dose equivalent to 250 umol of tetradecylthioacetic acid, po after 6 days; type: ADME, organism-based; conditions: in vivo, 144 h
Rattus norvegicus [29] = assay: Effect on fatty acid composition in Wistar rat assessed as change in liver LCPUFA, n-6 level at dose equivalent to 250 umol of tetradecylthioacetic acid, po after 6 days; type: functional; method in brief: as §1

## CCCCCCCCCCCCCCSCC(=O)OC[C@H](COP(=O)([O-])OCC[N+](C)(C)C)OC(=O)CSCCCCCCCCCCCCCC [PHOSPHATIDYLCHOLINE]
Rattus norvegicus [1]
  Activity: 39.22%
Rattus norvegicus [2]
  Activity: 2.42%
Rattus norvegicus [3]
  Activity: Dose-dependent effect
Rattus norvegicus [4]
  Activity: 11.99%
Rattus norvegicus [5]
  Activity: 4.05%
Rattus norvegicus [6]
  Activity: 1.86%
Rattus norvegicus [7]
  Activity: 0.97%
Rattus norvegicus [8]
  Activity: 19.52%
Liver
  Drug uptake: 1.28%
Liver; in the assay text read “equivalent to 250 umol” for “equivalent to 85 umol”
  Drug uptake: 3.34%
Rattus norvegicus [9]
  Activity: 60%
Rattus norvegicus [10]
  Activity: 60%
Rattus norvegicus [11]
  Activity: 1.25%
Rattus norvegicus [12]
  fold change (FC): 4
Rattus norvegicus [13]
  Activity: 26.13%
Rattus norvegicus [14]
  Activity: 21.62%
Rattus norvegicus [15]
  Activity: 22.53%
Rattus norvegicus [16]
  Activity: 22.07%
Rattus norvegicus [17]
  Activity: inactive
Rattus norvegicus [18]
  Activity: 20%
Rattus norvegicus [19]
  Drug uptake: 0.9%
Rattus norvegicus [20]
  Activity: Dose-dependent effect
Rattus norvegicus [21]
  Activity: 8.79%
Rattus norvegicus [22]
  Activity: 4.91%
Rattus norvegicus [23]
  Activity: Dose-dependent effect
Rattus norvegicus [24]
  Activity: 17.97%
Rattus norvegicus [25]
  Activity: 39.67%
Rattus norvegicus [26]
  Activity: Dose-dependent effect
Rattus norvegicus [27]
  Activity: Dose-dependent effect
Rattus norvegicus [28]
  Drug uptake: 1.95%
Rattus norvegicus [29]
  Activity: 30.3%
